Active and inactive are the calls of the source. The calls are words filed in the database; no cut-off is given here.
What was measured:
[1] = tested on: Mus musculus; experiment: Anti-diabetic activity in 6 hrs-fasted db/db mouse assessed as reduction in blood glucose AUC (0 to 120 mins) at 10 mg/kg, po pretre at ed for 60 mins followed by glucose challenge and measured after 120 mins post glucose challenge by OGTT rel at ive to control
[2] = tested on: Mus musculus; experiment: Anti-diabetic activity in db/db mouse assessed as reduction in fasting blood glucose at 10 mg/kg, po dosed once weekly for 8 weeks; type: functional; set-up: scale not given: the % may be the effect or the level left
[3] = tested on: Mus musculus; experiment: Anti-diabetic activity in 6 h-fasted db/db mouse assessed as inhibition of DPP4 in plasma at 10 mg/kg, po administered as single dose pretreated for 60 mins followed by glucose challenge and measured after 120 mins post glucose challenge by OGTT; type: functional, organism-based
[4] = tested on: Mus musculus; experiment: Anti-diabetic activity in db/db mouse assessed as increase in glucose-induced insulin secretion at 10 mg/kg, po dosed once weekly for 8 weeks pretreated for 60 mins followed by glucose challenge and measured after 120 mins post glucose challenge by OGTT relative to control; type: functional
[5] = tested on: Mus musculus; experiment: Anti-diabetic activity in db/db mouse assessed as increase in glucose tolerance at 10 mg/kg, po dosed once weekly for 8 weeks by OGTT; type: functional, organism-based
[6] = tested on: Mus musculus; experiment: Anti-diabetic activity in db/db mouse assessed as HbA1c levels at 10 mg/kg, po dosed once weekly for 8 weeks; type: functional
[7] = tested on: Mus musculus; experiment: Anti-diabetic activity in 8 hrs-fasted ICR mouse assessed as reduction in blood glucose AUC (0 to 120 mins)at 0.3 mg/kg, po pretreated for 60 mins followed by glucose challenge and measured after 120 mins post glucose challenge by OGTT relative to control; type: functional
In short: (§1)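 Male ICR mice (n = 10/group), fasted 8 h, dosed orally at 0.03, 0.3 or 3 mg/kg in 0.5% CMC-Na 1 h before an oral glucose load of 3 g/kg. Glucometer readings at −60, 0, 15, 30, 60, 90 and 120 min. Glucose AUC0–120 min by the trapezoidal method; one-way ANOVA with Fisher's LSD against vehicle.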

[8] = tested on: Mus musculus; experiment: Anti-diabetic activity in ICR mouse assessed as inhibition of DPP4 in plasma at 3 mg/kg, po administered as single dose using Gly-Pro-AMC as substrate and measured after 7 days post dose by fluorometric assay relative to control; type: functional
In short: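 Male ICR mice (n = 10/group), fasted 2 h, given single oral doses of 0.03–3 mg/kg in 0.5% CMC-Na, with pre-dose baseline blood. Blood was drawn at 1–168 h. […] DPP-4 was read continuously for 5 min at 37 °C with 10 µM Gly-Pro-AMC in 100 mM HEPES pH 7.5 containing 0.1 mg/mL BSA (ex 360/em 460 nm). % activity is the treated rate over each animal's own baseline rate.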

[9] = tested on: Mus musculus; experiment: Anti-diabetic activity in 8 hrs-fasted ICR mouse assessed as reduction in blood glucose AUC (0 to 120 mins) at 3 mg/kg, po pretre at ed for 60 mins followed by glucose challenge and measured after 120 mins post glucose challenge by OGTT rel at ive to control; type: functional
In short: as §1

[10] = tested on: Mus musculus; experiment: Anti-diabetic activity in 8 hrs-fasted ICR mouse assessed as increase in insulin levels at 1 mg/kg, po pretreated for 60 mins followed by glucose challenge by OGTT; type: functional, organism-based
In short: (§2)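 Male ICR mice (n = 10/group), fasted 8 h, dosed orally at 0.3, 1 or 3 mg/kg 1 h before oral glucose at 3 g/kg. Blood was collected at 0, 5 and 10 min into tubes with valine pyrrolidide and EDTA. Active GLP-1[7-36 amide] and insulin measured by kit. Two-way ANOVA with Fisher's LSD against vehicle.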

[11] = tested on: Mus musculus; experiment: Anti-diabetic activity in 8 hrs-fasted ICR mouse assessed as increase in GLP1 levels at 1 mg/kg, po pretreated for 60 mins followed by glucose challenge and measured 5 to 10 mins post glucose challenge by OGTT relative to control; type: functional
In short: as §2

[12] = AUCt in ICR mouse at 2 mg/kg, po by LC-MS-MS analysis; type: ADME, organism-based; details: in vivo
In short: (§3)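 Male ICR mice (n = 4/group), fasted 2 h, given a single oral dose of 2 mg/kg. Baseline blood was taken into EDTA, then samples at 1, 2, 4, 6, 8, 24, 48, 72, 96 and 120 h. Plasma was kept at -80 °C and concentrations measured by LC/MS/MS. Parameters came from noncompartmental analysis; values are means.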

[13] = Terminal half life in Sprague-Dawley rat at 1 mg/kg, iv by LC-MS-MS analysis; type: ADME, organism-based; details: in vivo, read-out: beta t1/2 (converted)
[14] = Toxicity in db/db mouse assessed as induction of distress signs at 3 to 10 mg/kg, po dosed once weekly for 8 weeks; type: organism-based; details: in vivo, 1344 h
[15] = Toxicity in ICR mouse assessed as effect on body weight at 30 mg/kg, po administered once daily for 14 consecutive days; type: organism-based; details: in vivo
In short: (§4)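 ICR mice dosed orally at 30 mg/kg once daily for 14 consecutive days. Endpoints were clinical signs, body weight, organ index, blood parameters and serum biochemistry, each compared with a control group.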

[16] = Toxicity in ICR mouse assessed at 300 mg/kg, po administered as single dose; type: organism-based; details: in vivo
In short: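 ICR mice given a single oral dose of 300 mg/kg to assess acute toxicity.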

[17] = Toxicity in ICR mouse assessed as effect on blood parameter at 30 mg/kg, po administered once daily for 14 consecutive days; type: organism-based; details: in vivo
In short: as §4

[18] = Clearance in Sprague-Dawley rat at 1 mg/kg, iv by LC-MS-MS analysis; type: ADME, organism-based; details: in vivo
[19] = tested on: Mus musculus; experiment: Anti-diabetic activity in mouse assessed as inhibition of DPP4 in plasma at 3 mg/kg, po administered as single dose pretreated for 60 mins followed by glucose challenge and measured over 168 hrs post dose
[20] = tested on: Mus musculus; experiment: Anti-diabetic activity in db/db mouse assessed as reduction in fasting blood glucose at 3 mg/kg, po dosed once weekly for 8 weeks; type: functional; set-up: scale not given: the % may be the effect or the level left
[21] = MRT (0 to infinity) in ICR mouse at 2 mg/kg, po by LC-MS-MS analysis; type: ADME, organism-based; details: in vivo
In short: as §3

[22] = Toxicity in ICR mouse assessed as effect on serum biochemical parameters at 30 mg/kg, po administered once daily for 14 consecutive days; type: organism-based; details: in vivo
In short: as §4

[23] = Toxicity in db/db mouse assessed as induction of abnormal weight gain at 3 to 10 mg/kg, po dosed once weekly for 8 weeks; type: organism-based; details: in vivo, 1344 h
[24] = Plasma concentration in Sprague-Dawley rat at 2 mg/kg, po by LC-MS-MS analysis; type: ADME, organism-based; details: in vivo
[25] = Toxicity in db/db mouse assessed as induction of discomfort signs at 3 to 10 mg/kg, po dosed once weekly for 8 weeks; type: organism-based; details: in vivo, 1344 h
[26] = Cmax in Sprague-Dawley rat at 1 mg/kg, iv by LC-MS-MS analysis; type: ADME, organism-based; set-up: dose 1 mg/kg, route intravenous; details: in vivo
[27] = Cmax in ICR mouse at 2 mg/kg, po by LC-MS-MS analysis; type: ADME, organism-based; set-up: dose 2 mg/kg, route oral; details: in vivo
In short: as §3

[28] = Tmax in Sprague-Dawley rat at 2 mg/kg, po by LC-MS-MS analysis; type: ADME, organism-based; details: in vivo
[29] = Terminal half life in ICR mouse at 2 mg/kg, po by LC-MS-MS analysis; type: ADME, organism-based; details: in vivo, read-out: beta t1/2 (converted)
In short: as §3

[30] = MRT (0 to infinity) in Sprague-Dawley rat at 1 mg/kg, iv by LC-MS-MS analysis; type: ADME, organism-based; details: in vivo
[31] = Cmax in Sprague-Dawley rat at 2 mg/kg, po by LC-MS-MS analysis; type: ADME, organism-based; set-up: dose 2 mg/kg, route oral; details: in vivo
[32] = AUC (0 to infinity) in ICR mouse at 2 mg/kg, po by LC-MS-MS analysis; type: ADME, organism-based; set-up: dose 2 mg/kg, route oral, time infinity; details: in vivo
In short: as §3

[33] = Tmax in ICR mouse at 2 mg/kg, po by LC-MS-MS analysis; type: ADME, organism-based; details: in vivo
In short: as §3

[34] = AUCt in Sprague-Dawley rat at 2 mg/kg, po by LC-MS-MS analysis; type: ADME, organism-based; details: in vivo
[35] = Oral bioavailability in Sprague-Dawley rat at 2 mg/kg after 24 hrs by LC-MS-MS analysis; type: ADME, organism-based; details: in vivo
[36] = Plasma concentration in Sprague-Dawley rat at 2 mg/kg, po after 24 hrs by LC-MS-MS analysis; type: ADME, organism-based; details: in vivo
[37] = biological target: Voltage-gated inwardly rectifying potassium channel KCNH2 (Homo sapiens, UniProt Q12809); experiment: Inhibition of human ERG by patch clamp assay
Chain of Voltage-gated inwardly rectifying potassium channel KCNH2 (Q12809 whole entry): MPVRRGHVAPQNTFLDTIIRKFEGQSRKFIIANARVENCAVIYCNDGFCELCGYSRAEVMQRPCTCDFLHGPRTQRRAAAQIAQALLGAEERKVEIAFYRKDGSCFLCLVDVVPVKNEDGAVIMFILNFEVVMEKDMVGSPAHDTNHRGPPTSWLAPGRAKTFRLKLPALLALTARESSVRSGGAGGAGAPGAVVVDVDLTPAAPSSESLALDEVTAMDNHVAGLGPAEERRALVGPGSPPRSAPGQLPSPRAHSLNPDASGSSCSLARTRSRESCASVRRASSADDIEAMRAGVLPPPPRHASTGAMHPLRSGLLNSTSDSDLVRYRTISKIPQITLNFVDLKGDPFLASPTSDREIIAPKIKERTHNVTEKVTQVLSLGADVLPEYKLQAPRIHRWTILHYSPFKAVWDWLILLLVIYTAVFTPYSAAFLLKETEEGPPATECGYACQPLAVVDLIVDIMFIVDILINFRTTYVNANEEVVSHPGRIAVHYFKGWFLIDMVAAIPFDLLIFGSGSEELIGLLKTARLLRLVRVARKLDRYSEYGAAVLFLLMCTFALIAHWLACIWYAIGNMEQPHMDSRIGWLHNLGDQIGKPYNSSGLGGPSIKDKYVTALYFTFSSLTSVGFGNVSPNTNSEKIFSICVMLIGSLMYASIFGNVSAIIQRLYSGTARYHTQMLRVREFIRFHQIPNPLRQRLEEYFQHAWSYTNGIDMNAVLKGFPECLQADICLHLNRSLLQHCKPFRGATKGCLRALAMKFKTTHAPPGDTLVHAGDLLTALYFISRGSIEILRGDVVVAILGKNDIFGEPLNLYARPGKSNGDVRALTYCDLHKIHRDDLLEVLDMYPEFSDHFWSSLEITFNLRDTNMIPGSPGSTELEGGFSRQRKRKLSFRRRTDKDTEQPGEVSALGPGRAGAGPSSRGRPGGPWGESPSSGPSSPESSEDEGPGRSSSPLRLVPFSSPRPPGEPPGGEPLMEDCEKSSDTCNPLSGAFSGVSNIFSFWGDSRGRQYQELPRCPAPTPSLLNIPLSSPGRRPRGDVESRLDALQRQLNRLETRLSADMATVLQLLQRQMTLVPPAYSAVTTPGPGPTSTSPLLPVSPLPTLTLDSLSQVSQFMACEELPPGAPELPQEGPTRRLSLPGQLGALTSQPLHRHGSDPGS

[38] = Initial plasma concentration in Sprague-Dawley rat at 1 mg/kg, iv by LC-MS-MS analysis; type: ADME, organism-based
[39] = tested on: Rattus norvegicus; experiment: Initial plasma concentration in Sprague-Dawley rat at 2 mg/kg, po by LC-MS-MS analysis; type: ADME, organism-based; details: in vivo
[40] = Toxicity in ICR mouse assessed as effect on clinical signs at 30 mg/kg, po administered once daily for 14 consecutive days; type: organism-based; details: in vivo
In short: as §4

[41] = tested on: Mus musculus; experiment: Anti-diabetic activity in 8 hrs-fasted ICR mouse assessed as increase in insulin levels at 3 mg/kg, po pretreated for 60 mins followed by glucose challenge by OGTT; type: functional, organism-based
In short: as §2

[42] = AUC (0 to infinity) in Sprague-Dawley rat at 1 mg/kg, iv by LC-MS-MS analysis; type: ADME, organism-based; set-up: dose 1 mg/kg, route intravenous, time infinity; details: in vivo
[43] = tested on: Mus musculus; experiment: Initial plasma concentration in ICR mouse at 2 mg/kg, po by LC-MS-MS analysis; type: ADME, organism-based; details: in vivo
In short: as §3

[44] = Toxicity in ICR mouse assessed as effect on organ index at 30 mg/kg, po administered once daily for 14 consecutive days; type: organism-based; details: in vivo
In short: as §4

[45] = Volume of distribution at steady state in Sprague-Dawley rat at 1 mg/kg, iv by LC-MS-MS analysis; type: ADME, organism-based; details: in vivo, read-out: Vdss
[46] = AUCt in Sprague-Dawley rat at 1 mg/kg, iv by LC-MS-MS analysis; type: ADME, organism-based; details: in vivo

Cn1c(=O)cc(N2CCC[C@@H](N)C2)n(Cc2cc(F)ccc2C#N)c1=O [TRELAGLIPTIN]
inhibition in vivo at 10 mg/kg [1]: 19.3%
Activity [2]: 16.8%
inhibition [3]: Active
fold change (FC) [4]: 1.7
Activity [5]: Active
Activity [6]: Active

CS(=O)(=O)n1cc2c(n1)CN([C@H]1CO[C@H](c3cc(F)ccc3F)[C@@H](N)C1)C2 [OMARIGLIPTIN]
inhibition in vivo at 10 mg/kg [1]: 8.3%
Activity [2]: 26.6%
inhibition in vivo at 0.3 mg/kg [7]: 14.6%
inhibition [8]: Active
inhibition in vivo at 3 mg/kg [9]: 22.1%
inhibition [3]: Active
Activity [10]: Active
fold change (FC) [4]: 1.8
Activity [5]: Active
fold change (FC) [11]: 1.6 - 1.7
Activity [6]: Active

COc1cc2c3c(ccc2cc1C#N)O[C@H](c1cc(F)c(F)cc1F)[C@@H](N)C3
inhibition in vivo at 10 mg/kg [1]: 18.3%
AUC(0-t) [12]: 82000 ng·h/mL
half-life [13]: 11.9 h
Activity [2]: 33.1%
Activity [14]: Non-Toxic
Activity [15]: Non-Toxic
Activity [16]: Non-Toxic
Activity [17]: Non-Toxic
clearance [18]: 1.1 mL/min/kg
inhibition in vivo at 3 mg/kg [19]: > 80%
Activity [20]: 24.7%
inhibition in vivo at 0.3 mg/kg [7]: 16.4%
MRT inf [21]: 40.7 h
Activity [22]: Non-Toxic
Activity [23]: Non-Toxic
Drug uptake [24]: Active
Activity [25]: Non-Toxic
Cmax [26]: 2010 ng/mL
inhibition in vivo at 3 mg/kg ([8]; 168 h): ≤ 80%
Cmax [27]: 1770 ng/mL
inhibition in vivo at 3 mg/kg [9]: 27.2%
Tmax [28]: 6.67 h
half-life [29]: 25.3 h
MRT inf [30]: 15.9 h
Cmax [31]: 1390 ng/mL
AUC(0-inf) [32]: 85600 ng·h/mL
Tmax [33]: 10.2 h
AUC(0-t) [34]: 23200 ng·h/mL
bioavailability [35]: 98.5%
Drug uptake [36]: Active
IC50 [37]: > 40 µM
Activity [5]: Active
C0 [38]: 2010 ng/mL
C0 [39]: 1387.47 ng/mL
Activity [40]: Non-Toxic
Activity [41]: Active
AUC(0-inf) [42]: 15400 ng·h/mL
Activity [6]: 3.56%
C0 [43]: 1773.37 ng/mL
Activity [44]: Non-Toxic
Vd [45]: 2.07 L/kg
AUC(0-t) [46]: 11800 ng·h/mL

Source: ChEMBL document CHEMBL4480397, “Discovery of a Natural-Product-Derived Preclinical Candidate for Once-Weekly Treatment of Type 2 Diabetes” (J Med Chem, 2019)
